{"source": "ChEMBL document CHEMBL1154285", "about": "“Meroterpenes from Dichrostachys cinerea inhibit protein farnesyl transferase activity” (J Nat Prod, 2009)", "key": {"[1]": {"test": "Inhibition of rat farnesyl transferase after 30 mins", "summary_of_the_method": "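Rat PFTase at 10 nM, added last to start the reaction, in 50 mM Tris/HCl pH 7.5 with 5 mM MgCl2, 5 mM DTT, 0.1 mM ZnCl2 and 0.2% octyl-β-D-glucopyranoside. Substrates were 10 µM GCVLS-dansyl and 10 µM farnesyl pyrophosphate. Compounds from 0.3 nM to 100 µM, 1% DMSO final, in triplicate. Incubation 30 min at 37 °C; fluorescence read at ex 340/em 505 nm. IC50 from sigmoidal dose-response fit.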"}, "[2]": {"test": "Cytotoxicity against human WM266.4 cells after 72 hrs by ATP lite assay", "type": "functional, WM 266-4", "summary_of_the_method": "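Metastatic melanoma WM 266-4 cells (ATCC), 5000 per well, in RPMI with 10% FBS, 50 µg/mL streptomycin and 50 U/mL penicillin. Compounds were present for 72 h at 1% DMSO final, in triplicate. Viability was read by ATPLite luminescence. IC50 from sigmoidal dose-response fit.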"}}, "data": [{"smiles": "C=C1[C@@H](O)C[C@H]2C(C)(C)C[C@H](O)C[C@]2(C)[C@@]1(O)C[C@@H]1C(C)=CC[C@H]2C(=O)C(OC)=CC(=O)[C@@]12c1cc(=O)c2c(O)cc(O)cc2o1", "note": "[DICHROSTACHINE D]", "values": [{"measurement": "IC50", "setting": "[1]", "value": 86, "unit": "µM"}, {"measurement": "Activity", "setting": "[2]", "value": ">10", "unit": "µM"}]}, {"smiles": "C=C1C(=O)C[C@H]2C(C)(C)C[C@H](O)C[C@]2(C)[C@@]1(O)C[C@@H]1C(C)=CC[C@H]2C(=O)C(OC)=CC(=O)[C@@]12c1cc(=O)c2c(O)cc(OC)cc2o1", "note": "[DICHROSTACHINE N]", "values": [{"measurement": "Activity", "setting": "[2]", "value": 2.8, "unit": "µM"}]}, {"smiles": "C=C1C(=O)C[C@H]2C(C)(C)CCC[C@]2(C)[C@H]1C[C@@H]1C(C)=CC[C@H]2C(=O)C(OC)=CC(=O)[C@@]12c1cc(=O)c2c(O)cc(OC)cc2o1", "note": "[DICHROSTACHINE M]", "values": [{"measurement": "IC50", "setting": "[1]", "value": 3, "unit": "µM"}, {"measurement": "Activity", "setting": "[2]", "value": 3.1, "unit": "µM"}]}, {"smiles": "C=C1[C@@H](O)C[C@@H]2[C@](C)(CCC[C@@]2(C)C(=O)O)[C@H]1C[C@@H]1C(C)=CC[C@H]2C(=O)C(OC)=CC(=O)[C@@]12c1cc(=O)c2c(O)cc(O)cc2o1", "note": "[DICHROSTACHINE E]", "values": [{"measurement": "IC50", "setting": "[1]", "value": 40, "unit": "µM"}, {"measurement": "Activity", "setting": "[2]", "value": ">10", "unit": "µM"}]}, {"smiles": "C=C1[C@@H](O)C[C@H]2C(C)(C)C[C@H](O)C[C@]2(C)[C@H]1C[C@@H]1C(C)=CC[C@H]2C(=O)C(OC)=CC(=O)[C@@]12c1cc(=O)c2c(O)cc(O)cc2o1", "note": "[DICHROSTACHINE B]", "values": [{"measurement": "IC50", "setting": "[1]", "value": 40, "unit": "µM"}, {"measurement": "Activity", "setting": "[2]", "value": ">10", "unit": "µM"}]}, {"smiles": "C=C1[C@@H](O)C[C@@H]2[C@](C)(CCC[C@@]2(C)C=O)[C@H]1C[C@@H]1C(C)=CC[C@H]2C(=O)C(OC)=CC(=O)[C@@]12c1cc(=O)c2c(O)cc(O)cc2o1", "note": "[DICHROSTACHINE H]", "values": [{"measurement": "IC50", "setting": "[1]", "value": 1.8, "unit": "µM"}, {"measurement": "Activity", "setting": "[2]", "value": ">10", "unit": "µM"}]}, {"smiles": "C=C1[C@@H](O)C[C@H]2C(C)(C)CCC[C@]2(C)[C@H]1C[C@@H]1C(C)=CC[C@H]2C(O)C(OC)=CC(=O)[C@@]12c1cc(=O)c2c(O)cc(O)cc2o1", "note": "(stereo not given in full) [DICHROSTACHINE O]", "values": [{"measurement": "IC50", "setting": "[1]", "value": 25, "unit": "µM"}, {"measurement": "Activity", "setting": "[2]", "value": ">10", "unit": "µM"}]}, {"smiles": "C=C1[C@@H](O)C[C@H]2[C@](C)(CO)CCC[C@]2(C)[C@H]1C[C@@H]1C(C)=CC[C@H]2C(=O)C(OC)=CC(=O)[C@@]12c1cc(=O)c2c(O)cc(O)cc2o1", "note": "[DICHROSTACHINE A]", "values": [{"measurement": "IC50", "setting": "[1]", "value": 10, "unit": "µM"}, {"measurement": "Activity", "setting": "[2]", "value": ">10", "unit": "µM"}]}, {"smiles": "C=C1[C@@H](O)C[C@H]2C(C)(C)CCC[C@]2(C)[C@H]1C[C@@H]1C(C)=CC[C@H]2C(O)C(=O)C=C[C@@]12c1cc(=O)c2c(O)cc(O)cc2o1", "note": "(stereo not given in full) [DICHROSTACHINE P]", "values": [{"measurement": "IC50", "setting": "[1]", "value": 7, "unit": "µM"}, {"measurement": "Activity", "setting": "[2]", "value": ">10", "unit": "µM"}]}, {"smiles": "COC1=CC(=O)[C@@]2(c3cc(=O)c4c(O)cc(O)cc4o3)[C@H](C[C@]3(O)[C@@]4(C)C[C@@H](O)CC(C)(C)[C@@H]4CC[C@@]3(C)O)C(C)=CC[C@H]2C1=O", "values": [{"measurement": "IC50", "setting": "[1]", "value": 17, "unit": "µM"}, {"measurement": "Activity", "setting": "[2]", "value": ">10", "unit": "µM"}]}, {"smiles": "NC(=O)N1CCC(CC(=O)N2CCC([C@H]3c4ncc(Br)cc4CCc4cc(Cl)cc(Br)c43)CC2)CC1", "note": "[LONAFARNIB]", "values": [{"measurement": "IC50", "setting": "[1]", "value": 0.1, "unit": "µM"}, {"measurement": "Activity", "setting": "[2]", "value": ">10", "unit": "µM"}]}, {"smiles": "C=C1[C@@H](O)C[C@H]2C(C)(C)CCC[C@]2(C)[C@H]1C[C@@H]1C(C)=CC[C@H]2C(=O)C(OC)=CC(=O)[C@@]12c1cc(=O)c2c(O)cc(O)cc2o1", "note": "[DICHROSTACHINE C]", "values": [{"measurement": "IC50", "setting": "[1]", "value": 5.7, "unit": "µM"}, {"measurement": "Activity", "setting": "[2]", "value": ">10", "unit": "µM"}]}, {"smiles": "C=C1C(=O)C[C@H]2C(C)(C)CCC[C@]2(C)[C@H]1C[C@@H]1C(C)=CC[C@H]2C(=O)C(OC)=CC(=O)[C@@]12c1cc(=O)c2c(O)cc(O)cc2o1", "note": "[DICHROSTACHINE L]", "values": [{"measurement": "IC50", "setting": "[1]", "value": 3.2, "unit": "µM"}, {"measurement": "Activity", "setting": "[2]", "value": ">10", "unit": "µM"}]}]}
